Data published in ChEMBL document CHEMBL3232903, “New pyrazolobenzothiazine derivatives as hepatitis C virus NS5B polymerase palm site I inhibitors” (J Med Chem, 2014).

What was measured:
[1] = Cytostatic activity against human Huh5-2 cells carrying HCV genotype 1b I389luc-ubi-neo/NS3-3'/5.1 replicon assessed as reduction in metabolic activity after 72 hrs by MTS assay; type: ADME, cell-based, Huh-5-2; details: for CC50: huh-5-2, 72 h
In short: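 Replicon-bearing Huh-5-2 cells run in parallel with the antiviral read-out; CC50 is the concentration halving MTS bioreduction to formazan, taken as the antimetabolic effect on host cells; mean ± SD from at least three dose–response curves.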

[2] = Inhibition of RNA-dependent RNA polymerase activity of HCV genotype 1b HC-J4 recombinant N-terminal histidine tagged C-terminal 21 aminoacids truncated NS5B polymerase after 1 hr by standard primer dependent elongation assay; design: species or system Hepatitis C virus isolate HC-J4
In short: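 Recombinant NS5BCΔ21 genotype 1b in a primer-dependent elongation assay. IC50 is the concentration halving enzyme activity in vitro; mean ± SD of two independent experiments in duplicate.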

[3] = Selectivity index, ratio of CC50 for human Huh5-2 cells to EC50 for HCV genotype 1b I389luc-ubi-neo/NS3-3'/5.1 replicon infected in human Huh5-2 cells; design: species or system Huh-5-2
[4] = Cytotoxicity against human Huh5-2 cells carrying HCV genotype 1b I389luc-ubi-neo/NS3-3'/5.1 replicon assessed as cell morphological changes after 72 hrs by microscopic analysis; type: cell-based; details: huh-5-2, 72 h
In short: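 Huh-5-2 replicon cells examined by microscopy for changes in cell morphology after 72 h of compound treatment.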

[5] = test system: Hepatitis C virus isolate HC-J4; assay: Inhibition of RNA-dependent RNA polymerase activity of HCV genotype 1b HC-J4 recombinant N-terminal histidine tagged C-terminal 21 aminoacids truncated NS5B polymerase at 50 uM after 1 hr by standard primer dependent elongation assay
In short: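 Recombinant NS5BCΔ21 genotype 1b in a primer-dependent elongation assay. […] IC50 is the concentration halving enzyme activity in vitro; mean ± SD of two independent experiments in duplicate.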

Hepatitis C virus = assay: Antiviral activity against HCV genotype 1b I389luc-ubi-neo/NS3-3'/5.1 replicon infected in human Huh5-2 cells assessed as inhibition of virus replication by luciferase assay; type: functional, cell-based, Hepacivirus hominis; details: Huh-5-2

Row | SMILES | CC50 [1] [µM] | IC50 [2] [µM] | Ratio CC50/EC50 [3] | Activity [4] | inhibition [5] [%] | EC50 (Hepatitis C virus) [µM] | CC50 at 72 h [1] [µM] | EC90 (Hepatitis C virus) [µM]
1 | COc1cccc(-n2nc(C(=O)Nc3ccc(NS(C)(=O)=O)cc3)c3c2-c2ccccc2S(=O)(=O)N3C)c1 | > 181 | > 50 | >16 | Toxic | < 50 | 11 |  | 
2 | CN1c2c(C(=O)Nc3ccc(NS(C)(=O)=O)cc3)nn(-c3cccc(F)c3)c2-c2ccccc2S1(=O)=O |  |  |  |  |  |  | > 370 | 
3 | CN1c2c(C(=O)Nc3ccc(NS(C)(=O)=O)cc3)nn(-c3ccccc3C(F)(F)F)c2-c2ccccc2S1(=O)=O | > 169 | > 50 | >7 | Toxic | < 50 | 25 |  | 
4 | CN1c2c(C(=O)Nc3ccc(NS(C)(=O)=O)cc3)nn(-c3ccccc3Cl)c2-c2ccccc2S1(=O)=O | > 224 | 17.8 | >30 | Toxic | > 50 | 7.4 |  | 20.8
5 | CN1c2c(C(=O)Nc3ccc(NS(C)(=O)=O)cc3)nn(-c3cccc(Br)c3)c2-c2ccccc2S1(=O)=O | > 166 | 7.7 | >20 | Toxic | > 50 | 8.3 |  | 26
6 | CN1c2c(C(=O)Nc3ccc(NS(C)(=O)=O)cc3)nn(-c3ccccc3Br)c2-c2ccccc2S1(=O)=O | 107 | 26.5 | 8.9 | Toxic | > 50 | 12 |  | 
7 | COc1ccc(-n2nc(C(=O)Nc3ccc(NS(C)(=O)=O)cc3)c3c2-c2ccccc2S(=O)(=O)N3C)cc1 | > 226 | > 50 | >28 | Non-toxic | < 50 | 8.1 |  | 25
8 | CN1c2c(C(=O)Nc3ccc(NS(C)(=O)=O)cc3)nn(C3CCCCC3)c2-c2ccccc2S1(=O)=O | 44 | 43 | 9.7 | Toxic | > 50 | 4.5 |  | 11
9 | CN1c2c(C(=O)Nc3ccc(NS(C)(=O)=O)cc3)nn(-c3cccc(C(F)(F)F)c3)c2-c2ccccc2S1(=O)=O | > 211 | 23.7 | >28 | Toxic | > 50 | 7.7 |  | 33.2
10 | CN1c2c(C(=O)Nc3ccccc3)nn(-c3cccc(F)c3)c2-c2ccccc2S1(=O)=O | 56 | > 50 | 12 | Toxic | < 50 | 4.5 |  | 
11 | Cc1cccc(-n2nc(C(=O)Nc3ccc(NS(C)(=O)=O)cc3)c3c2-c2ccccc2S(=O)(=O)N3C)c1 | > 233 | 21.2 | >46 | Toxic | > 50 | 5.1 |  | 11.8
12 | Cc1ccccc1-n1nc(C(=O)Nc2ccc(NS(C)(=O)=O)cc2)c2c1-c1ccccc1S(=O)(=O)N2C | > 233 | 30.8 | >16 | Toxic | > 50 | 14.3 |  | 
13 | CN1c2c(C(=O)Nc3ccc(NS(C)(=O)=O)cc3)nn(-c3ccc(Cl)c(Cl)c3)c2-c2ccccc2S1(=O)=O | > 168 | 2.7 | >17 | Toxic | > 50 | 9.7 |  | 
14 | CN1c2c(C(=O)Nc3ccc(NS(C)(=O)=O)cc3)n[nH]c2-c2ccccc2S1(=O)=O | 155 | > 50 | 2.5 | Toxic | < 50 | 88.2 |  | 65.2
15 | Cc1ccc(-n2nc(C(=O)Nc3ccc(NS(C)(=O)=O)cc3)c3c2-c2ccccc2S(=O)(=O)N3C)cc1Cl | > 175 | 8 | >25 | Toxic | > 50 | 7 |  | 37
